# Key:
# [1] = Antiproliferative activity against human Bel7402 cells assessed as growth inhibition after 72 hrs by MTT assay; type: functional, cell-based; settings: Bel-7402, 72 h
# Method in brief: (§1)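 MTT proliferation assay on human K562 leukaemia, MCF-7 breast adenocarcinoma, Bel-7402 hepatocellular carcinoma and MGC-803 gastric cancer cells. Drug exposure 72 h. IC50 is the concentration inhibiting 50% of cell growth. Means ± SD, n = 3.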
# MGC-803 = assay: Antiproliferative activity against human MGC803 cells assessed as growth inhibition after 72 hrs by MTT assay; type: functional, cell-based; settings: MGC-803, 72 h; method in brief: as §1
# MCF7 = assay: Antiproliferative activity against human MCF7 cells assessed as growth inhibition after 72 hrs by MTT assay; type: functional, cell-based; settings: MCF7, 72 h; method in brief: as §1
# K562 = assay: Antiproliferative activity against human K562 cells assessed as growth inhibition after 72 hrs by MTT assay; type: functional, cell-based; settings: K562, 72 h; method in brief: as §1
# [2] = Anticancer activity against ABCB1-overexpressing human SW620/AD300 cells by MTT assay; type: functional, cell-based; settings: SW-620
# Method in brief: (§2)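 MTT cytotoxicity run on paired parental and transporter-overexpressing lines: SW620 vs ABCB1-overexpressing SW620/AD300, and NCI-H460 vs ABCG2-overexpressing NCI-H460/MX20. IC50 is the concentration inhibiting 50% of cell growth. Concentrations tested up to 100 μM.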
# [3] = Cell cycle arrest in human Bel7402 cells assessed as cells at G2 phase at 0.125 uM after 48 hrs by propidium iodide staining-based flow cytometric analysis (reference value: 19.52%); type: functional; settings: Bel-7402
# Bel-7402 [4] = assay: Induction of apoptosis in human Bel7402 cells assessed as necrotic cells after 48 hrs at 0.5 uM by Annexin V/propidium iodide staining-based flow cytometric analysis (reference value: 1.99%); type: functional
# Bel-7402 [5] = assay: Induction of apoptosis in human Bel7402 cells after 48 hrs by Annexin V/propidium iodide staining-based flow cytometric analysis; type: functional, cell-based
# [6] = Cell cycle arrest in human Bel7402 cells assessed as cells at G2 phase at 0.25 uM after 48 hrs by propidium iodide staining-based flow cytometric analysis (reference value: 19.52%); type: functional; settings: Bel-7402
# Bel-7402 [7] = assay: Induction of apoptosis in human Bel7402 cells assessed as early apoptotic cells after 48 hrs at 0.5 uM by Annexin V/propidium iodide staining-based flow cytometric analysis (reference value: 0.64%); type: functional
# [8] = Cell cycle arrest in human Bel7402 cells assessed as cells at G2 phase at 0.5 uM after 48 hrs by propidium iodide staining-based flow cytometric analysis (reference value: 19.52%); type: functional; settings: Bel-7402
# [9] = Cell cycle arrest in human Bel7402 cells assessed as cells at G1 phase at 0.125 uM after 48 hrs by propidium iodide staining-based flow cytometric analysis (reference value: 39.66%); type: functional; settings: Bel-7402
# Bel-7402 [10] = assay: Induction of apoptosis in human Bel7402 cells assessed as late apoptotic cells after 48 hrs at 0.125 uM by Annexin V/propidium iodide staining-based flow cytometric analysis (reference value: 5.21%); type: functional
# Bel-7402 [11] = assay: Selectivity index, ratio of IC50 for human L02 cells to ratio of IC50 for human Bel-7402 cells; type: functional
# Method in brief: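 Selectivity index is IC50 on normal L-02 liver cells divided by IC50 on Bel-7402 tumour cells. Both IC50 values come from MTT survival curves after 72 h exposure.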
# Bel-7402 [12] = assay: Induction of apoptosis in human Bel7402 cells assessed as late apoptotic cells after 48 hrs at 0.5 uM by Annexin V/propidium iodide staining-based flow cytometric analysis (reference value: 5.21%); type: functional
# [13] = Anticancer activity against human Bel7402 cells assessed as growth inhibition by MTT assay; type: functional, cell-based; settings: Bel-7402
# Method in brief: (§3)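 Toxicity compared on human normal liver L-02 cells and human liver cancer Bel-7402 cells run side by side. Survival curves by MTT after 72 h treatment. IC50 is the concentration inhibiting 50% of cell growth.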
# Bel-7402 [14] = assay: Induction of apoptosis in human Bel7402 cells assessed as necrotic cells after 48 hrs at 0.125 uM by Annexin V/propidium iodide staining-based flow cytometric analysis (reference value: 1.99%); type: functional
# Bel-7402 [15] = assay: Induction of apoptosis in human Bel7402 cells assessed as early apoptotic cells after 48 hrs at 0.125 uM by Annexin V/propidium iodide staining-based flow cytometric analysis (reference value: 0.64%); type: functional
# [16] = Anticancer activity against ABCG2-overexpressing human NCI-H460/MX20 cells by MTT assay; type: functional, cell-based; method in brief: as §2
# Bel-7402 [17] = assay: Induction of apoptosis in human Bel7402 cells assessed as late apoptotic cells after 48 hrs at 0.25 uM by Annexin V/propidium iodide staining-based flow cytometric analysis (reference value: 5.21%); type: functional
# Bel-7402 [18] = assay: Induction of apoptosis in human Bel7402 cells assessed as viable cells after 48 hrs at 0.125 uM by Annexin V/propidium iodide staining-based flow cytometric analysis (reference value: 92.80%); type: functional; settings: Bel-7402, 48 h, read-out: Activity
# Bel-7402 [19] = assay: Induction of apoptosis in human Bel7402 cells assessed as viable cells after 48 hrs at 0.5 uM by Annexin V/propidium iodide staining-based flow cytometric analysis (reference value: 92.80%); type: functional; settings: Bel-7402, 48 h, read-out: Activity
# [20] = Cell cycle arrest in human Bel7402 cells assessed as cells at G1 phase at 0.5 uM after 48 hrs by propidium iodide staining-based flow cytometric analysis (reference value: 39.66%); type: functional; settings: Bel-7402
# Bel-7402 [21] = assay: Induction of apoptosis in human Bel7402 cells assessed as viable cells after 48 hrs at 0.25 uM by Annexin V/propidium iodide staining-based flow cytometric analysis (reference value: 92.80%); type: functional; settings: Bel-7402, 48 h, read-out: Activity
# SW-620 = assay: Anticancer activity against human SW620 cells by MTT assay; type: functional, cell-based; method in brief: as §2
# [22] = Cell cycle arrest in human Bel7402 cells assessed as cells at S phase at 0.5 uM after 48 hrs by propidium iodide staining-based flow cytometric analysis (reference value: 40.82%); type: functional; settings: Bel-7402
# Bel-7402 [23] = assay: Induction of apoptosis in human Bel7402 cells assessed as necrotic cells after 48 hrs at 0.25 uM by Annexin V/propidium iodide staining-based flow cytometric analysis (reference value: 1.99%); type: functional
# NCI-H460 = assay: Anticancer activity against human NCI-H460 cells by MTT assay; type: functional, cell-based; method in brief: as §2
# [24] = Cell cycle arrest in human Bel7402 cells assessed as cells at S phase at 0.25 uM after 48 hrs by propidium iodide staining-based flow cytometric analysis (reference value: 40.82%); type: functional; settings: Bel-7402
# Bel-7402 [25] = assay: Induction of apoptosis in human Bel7402 cells assessed as early apoptotic cells after 48 hrs at 0.25 uM by Annexin V/propidium iodide staining-based flow cytometric analysis (reference value: 0.64%); type: functional
# [26] = Cell cycle arrest in human Bel7402 cells assessed as cells at G1 phase at 0.25 uM after 48 hrs by propidium iodide staining-based flow cytometric analysis (reference value: 39.66%); type: functional; settings: Bel-7402
# [27] = Cytotoxicity against human L02 cells by MTT assay; type: cell-based; method in brief: as §3
# [28] = Cell cycle arrest in human Bel7402 cells assessed as cells at S phase at 0.125 uM after 48 hrs by propidium iodide staining-based flow cytometric analysis (reference value: 40.82%); type: functional; settings: Bel-7402
smiles,measurement,setting,value
C=C1C(=O)[C@]23[C@H](OC(=O)CCCc4ccc(N(CCCl)CCCl)cc4)[C@H]1CC[C@H]2[C@@]12CO[C@@]3(O)[C@@H](O)[C@@H]1C(C)(C)CC[C@@H]2OC(C)=O,IC50,[1],1.37 µM
same,IC50,MGC-803,2.25 µM
same,IC50,MCF7,0.79 µM
same,IC50,K562,1.1 µM
C=C1C(=O)[C@]23[C@H](OC(=O)CCC(=O)N[C@@H](Cc4ccc(N(CCCl)CCCl)cc4)C(=O)OC)[C@H]1CC[C@H]2[C@@]12CO[C@@]3(O)[C@@H](O)[C@@H]1C(C)(C)CCC2=O,IC50,[1],1.41 µM
same,IC50,MGC-803,3.39 µM
same,IC50,MCF7,2.88 µM
same,IC50,K562,1.66 µM
C=C1C(=O)[C@]23[C@H](OC(=O)c4ccc(N(CCCl)CCCl)cc4)[C@H]1CC[C@H]2[C@@]12CO[C@@]3(O)[C@@H](O)[C@@H]1C(C)(C)CCC2=O,IC50,[1],0.9 µM
same,IC50,MGC-803,1.6 µM
same,IC50,MCF7,0.67 µM
same,IC50,K562,1.17 µM
N[C@@H](Cc1ccc(N(CCCl)CCCl)cc1)C(=O)O [MELPHALAN],IC50,[1],24.8 µM
same,IC50,MGC-803,36.9 µM
same,IC50,MCF7,19.6 µM
same,IC50,K562,33.4 µM
C=C1C(=O)[C@]23[C@H](OC(=O)c4ccc(N(CCCl)CCCl)cc4)[C@H]1CC[C@H]2[C@@]12CO[C@@]3(O)[C@@H](O)[C@@H]1C(C)(C)CC[C@@H]2O,IC50,[2],1.86 µM
same,Activity,[3],13%
same,Activity,Bel-7402 [4],1.29%
same,Activity,Bel-7402 [5],Dose-dependent effect
same,Activity,[6],9.98%
same,Activity,Bel-7402 [7],10.53%
same,Activity,[8],4.46%
same,Activity,[9],45.6%
same,Activity,Bel-7402 [10],10.77%
same,Ratio IC50,Bel-7402 [11],8.06
same,IC50,[1],0.5 µM
same,Activity,Bel-7402 [12],37.51%
same,IC50,MGC-803,1.09 µM
same,IC50,MCF7,0.68 µM
same,IC50,[13],0.5 µM
same,Activity,Bel-7402 [14],2.12%
same,Activity,Bel-7402 [15],1.11%
same,IC50,[16],2.91 µM
same,Activity,Bel-7402 [17],19.85%
same,IC50,K562,1.12 µM
same,viability at 0.125 µM,Bel-7402 [18],87.1%
same,viability at 0.5 µM,Bel-7402 [19],50.7%
same,Activity,[20],52%
same,viability at 0.25 µM,Bel-7402 [21],75.8%
same,IC50,SW-620,1.96 µM
same,Activity,[22],43.6%
same,Activity,Bel-7402 [23],1.23%
same,IC50,NCI-H460,2.35 µM
same,Activity,[24],44.8%
same,Activity,Bel-7402 [25],3.14%
same,Activity,[26],45.2%
same,IC50,[27],4.03 µM
same,Activity,[28],41.3%
C=C1C(=O)[C@]23[C@H](OC(=O)c4ccc(N(CCCl)CCCl)cc4)[C@H]1CC[C@H]2[C@@]12CO[C@@]3(O)[C@@H](O)[C@@H]1C(C)(C)CC[C@@H]2OC(C)=O,IC50,[1],2.41 µM
same,IC50,MGC-803,3.76 µM
same,IC50,MCF7,0.91 µM
same,IC50,K562,1.35 µM
C=C1C(=O)[C@]23[C@H](OC(=O)CCC(=O)N[C@@H](Cc4ccc(N(CCCl)CCCl)cc4)C(=O)OC)[C@H]1CC[C@H]2[C@@]12CO[C@@]3(O)[C@@H](O)[C@@H]1C(C)(C)CC[C@@H]2OC(C)=O,IC50,[1],2.56 µM
same,IC50,MGC-803,4.71 µM
same,IC50,MCF7,3.63 µM
same,IC50,K562,1.73 µM
C=C1C(=O)[C@]23[C@H](OC(=O)[C@H](Cc4ccc(N(CCCl)CCCl)cc4)NC(=O)OC(C)(C)C)[C@H]1CC[C@H]2[C@@]12CO[C@@]3(O)[C@@H](O)[C@@H]1C(C)(C)CC[C@@H]2O,IC50,[1],2.36 µM
same,IC50,MGC-803,6.72 µM
same,IC50,MCF7,3.22 µM
same,IC50,K562,1.41 µM

# Reference: ChEMBL document CHEMBL3352716 (ACS Med Chem Lett, 2014)
